Rpn11 inh = Rpn11 (PSMD14) deubiquitinase inhibitors, primary screen, biochemical, fluorescence polarization, uHTS; 26S proteasome non-ATPase regulatory subunit 14 (Homo sapiens), O00487; human 26S proteasome, Ub4-pepOG fluorescence polarization; 20S core pre-blocked with epoxomicin; inhibition, % at 20 µM; actives 0.59% (n = 360,000); AID 588493, 2011;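 active = inhibition at 20 µM, scaled to each plate's controls, above about 33%, limit read from the data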
IDE act = human IDE activators in live cells, primary screen, fluorescence polarization, HEK cells, FAbeta-B substrate; activation, % at 5.96 µM; FAbeta-B cleavage; 0% vehicle, 100% cell-free pure enzyme wells; actives 0.073% (n = 340,000); Insulin-degrading enzyme (Homo sapiens), P14735;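 active = activation above the mean of all tested compounds plus 3 SD, set per screening campaign, cut at about 17% in these data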
TPT1 inh = Candida albicans TPT1 enzyme inhibitors, primary screen, biochemical, fluorescence polarization | recombinant caTPT1, FP RNA substrate dephosphorylation | inhibition, % at 5 µM | actives 0.81% (n = 300,000);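 active = inhibition above the mean of all tested compounds plus 3 SD, set per screening campaign, cut at about 24% in these data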;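 also: plate controls were DMSO alone for no effect and ferristatin control at 100 nM for full effect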
CSN deneddyl inh = inhibitors of CSN-mediated cullin deneddylation, primary screen, biochemical, fluorescence polarization, uHTS. actives 0.38% (n = 360,000). inhibition, % at 12.5 µM. COP9 signalosome complex subunit 5 (Homo sapiens), Q92905. Purified CSN, SCF-Nedd8-OG deneddylation;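 active = pattern-corrected inhibition above about 35%, with an unprinted fluorescence ratio check between 0.5 and 1.5, limit read from the data, passing the limit was not always enough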;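 also: 0% = enzyme with substrate and 100% = substrate without enzyme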
Target sequence (Q92905 whole entry, looked up, one chain of several): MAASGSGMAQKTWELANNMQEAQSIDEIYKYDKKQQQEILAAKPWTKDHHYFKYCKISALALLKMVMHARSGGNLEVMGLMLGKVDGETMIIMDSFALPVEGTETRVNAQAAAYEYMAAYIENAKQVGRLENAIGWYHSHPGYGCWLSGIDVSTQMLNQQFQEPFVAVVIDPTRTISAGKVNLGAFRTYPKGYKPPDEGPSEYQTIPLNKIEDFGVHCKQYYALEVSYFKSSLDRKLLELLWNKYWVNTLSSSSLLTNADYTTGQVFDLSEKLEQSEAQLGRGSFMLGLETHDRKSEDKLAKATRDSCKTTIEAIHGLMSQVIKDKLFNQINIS
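Test system: purified human Csn5 enzyme expressed in HEK293T cells. Amount: 0.24 nM enzyme. Reagent: SCFSkp2-Nedd8OG substrate at 10 nM final. Schedule: 90 min incubation of compound, enzyme and substrate at room temperature. Detection: fluorescence polarization. Read-out: % inhibition of substrate cleavage by Csn5.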
IDE inh = human IDE inhibitors in live cells, primary screen, fluorescence polarization, HEK cells, FAbetaB substrate. Insulin-degrading enzyme (Homo sapiens), P14735. inhibition, % at 5.59 µM. FAbetaB cleavage. actives 0.41% (n = 320,000);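 active = percent inhibition above the average of all tested compounds plus 3 SD, set per screening campaign, cut at about 16% in these data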;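 also: IDE supplied by intact live HEK cells; FP after avidin binding of uncleaved biotin substrate so inhibition keeps polarization high; 0% = DMSO wells and 100% = 60 µM reference IDE inhibitor Ii1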
HNF4A DNA FP = change in binding of human HNF4A to DNA, primary screen, biochemical, fluorescence polarization, FITC-DNA. 1 h. activity change, % at 10 µM. actives 0.3% (n = 360,000). AID 1224865, 2016. Hepatocyte nuclear factor 4-alpha (Homo sapiens), P41235; in the data active = activity change above about 30%, passing the limit was not always enough
Rpn11 confirm = Rpn11 (PSMD14) deubiquitinase inhibitors, confirmation, biochemical, fluorescence polarization, single concentration. actives 29% (n = 1,900). shares compounds with Rpn11 inh. purified human 26S proteasome, Ub4-pepOG fluorescence polarization; proteasome pretreated with epoxomicin. inhibition, % at 20 µM
MMP-2 counter = MMP-2 enzyme inhibition, confirmation, counter-screen for RPN11 inhibitor project, biochemical, fluorescence, single concentration; shares compounds with Rpn11 inh; recombinant MMP-2, FRET peptide cleavage fluorescence; inhibition, % at 20 µM; actives 4% (n = 1,900);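 also: human MMP-2 activated beforehand with APMA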
Thrombin inh = bovine thrombin protease inhibition, confirmation, counter-screen for Rpn11 inhibitor project, biochemical, fluorescence polarization, single concentration; actives 13% (n = 1,900); shares compounds with Rpn11 inh; inhibition, % at 20 µM; bovine thrombin cleavage of Ub4-pepOG;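 active = mean inhibition at least 40% at 20 µM, or signal 3 deviations below plate average, so some actives read negative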;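 also: plate controls were thrombin with DMSO for no effect and buffer wells lacking thrombin for full effect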
Numbers without * were called inactive; . = not tested or not shown. The list is not random: actives were taken first. Their share in the collection is about 1.7%. Rule as the data show it, unless noted: active = inhibition above about 40%; inactive = the rest.

SMILES	Rpn11 inh	IDE act	TPT1 inh	CSN deneddyl inh	IDE inh	HNF4A DNA FP	Rpn11 confirm	MMP-2 counter	Thrombin inh
Cc1ccc(C(=O)N2c3ccccc3N=C(c3ccccc3)C2C(=O)NC(C)C)cc1 (stereo not given)	.	.	.	1	.	2	.	.	.
CCOc1ccc(NC(=O)c2ccc(NC(=O)c3cn4c5c(c(N6CCN(C)CC6)c(F)cc5c3=O)OCC4C)cc2)cc1 (stereo not given)	46*	0	-1	1	7	10	-2	-11	0
COc1cc(OC)nc(C(NC(=O)C2CCN(Cc3c[nH]c4ccccc34)CC2)c2ccc(Cl)cc2)n1 (stereo not given)	4	.	.	-3	.	-1	.	.	.
Cc1cccc(OCCCC(=O)N2CCCCCC2)c1C	47*	-1	.	4	.	6	-16	-1	-18
COc1cc(SC#N)ccc1N=Cc1c(C)[nH]n(-c2ccc(Cl)cc2)c1=O	141*	1	8	5	0	19	7	3	6
Cc1ccc(C2C(C#N)=C(N)Oc3cc(N)ccc32)cc1 (stereo not given)	-6	0	6	-1	6	3	.	.	.
CC(C)c1ccc(OCC(=O)N(Cc2ccccc2)c2ccccn2)cc1	43*	-2	-1	0	2	2	5	-19	7
CC(Nc1ccc(Br)cc1)C(=O)NC(=O)NC1CCCCC1 (stereo not given)	0	.	.	2	.	-3	.	.	.
CCC(C(=O)Nc1c(C)cccc1C)n1c(-c2ccc(-c3ccccc3)cc2)nc2ccccc21 (stereo not given)	.	.	.	-2	.	0	.	.	.
COc1cccc(N(C(=O)c2cccs2)c2nc3ccccc3s2)c1	111*	-1	-5	2	8	2	-15	13	14
COC(=O)[C@@]12C[C@@H](CC(=O)NCC34CC5CC(CC(C5)C3)C4)C(=O)N(Cc3ccccc3)C1=CCC(C)(C)C2	.	.	.	-3	.	2	.	.	.
CCCCOc1ccc(S(=O)(=O)NC(=O)C2(C)CCN2C(=O)CCc2ccccc2)cc1 (stereo not given)	-2	.	.	-6	.	0	.	.	.
COc1ccc2cc(C(=O)C3CCCN(Cc4cnc(N5CCOCC5)s4)C3)ccc2c1 (stereo not given)	42*	-8	-5	1	2	0	0	-20	6
CCN(CC)c1cc(C(F)(F)F)nc(-c2ccccn2)n1	144*	3	2	0	4	4	-11	-12	-21
C[C@H](CO)N1C[C@H](C)[C@H](CN(C)S(=O)(=O)c2cccs2)OCc2cnnn2CCCC1=O	-7	.	.	3	.	-1	.	.	.
Cc1ccc(/C=c2\sc3nc(-c4ccccc4Br)nn3c2=O)o1	43*	-13	11	50*	4	-12	31	6	13
O=C(NCCSCc1ccccc1)c1ccc(C2SCC(=O)N2Cc2ccccc2)cc1 (stereo not given)	57*	0	2	5	3	7	43*	27	16
O=C(Nc1nc(-c2ccco2)c(-c2ccco2)s1)c1c(F)cccc1Cl	53*	3	.	49*	-1	5	-6	2	-21

Source: PubChem BioAssay (several laboratories)
